Pemphigus Ab inh = human desmoglein-3 autoantibody binding inhibition | P32926 | DSG3-coupled beads, scFv-anti-DSG3-GFP binding, flow cytometry; hits give low values | binding (percent of control), % at 10 µM | actives 0.48% (n = 310,000) | AID 588358;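 active = binding more than 3 SD below its plate's average and above zero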;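 note: hits lower antibody fragment binding to DSG3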
Mcl1 Bid PPI = Mcl-1/Bid interaction inhibition; AID 1021; TR-FRET Mcl-1/Bid-Dy647 peptide binding, 1536-well; inhibition, % at 21.7 µM; actives 0.97% (n = 220,000);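 active = compounds that cut the binding signal by more than half at the single screening dose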;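 note: His-tagged Mcl-1 with europium anti-His antibody binding Bid BH3 peptide; 0% = Mcl-1 plus peptide wells and 100% = peptide-only wells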
Target sequence (Q07820 whole entry, looked up): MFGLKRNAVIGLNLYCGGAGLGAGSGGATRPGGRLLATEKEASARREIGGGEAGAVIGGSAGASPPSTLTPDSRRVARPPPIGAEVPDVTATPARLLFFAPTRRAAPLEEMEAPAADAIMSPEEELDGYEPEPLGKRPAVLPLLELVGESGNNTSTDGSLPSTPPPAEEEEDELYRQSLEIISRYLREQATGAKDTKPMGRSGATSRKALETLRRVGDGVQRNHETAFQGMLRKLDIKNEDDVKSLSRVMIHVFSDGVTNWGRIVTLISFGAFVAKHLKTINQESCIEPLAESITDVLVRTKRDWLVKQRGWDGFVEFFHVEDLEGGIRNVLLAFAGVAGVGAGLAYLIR
Mcl1 Noxa PPI = Mcl-1/Noxa interaction inhibition; actives 1.5% (n = 220,000); AID 1022; TR-FRET Mcl-1/Noxa peptide binding, 2 h; inhibition, % at 21.7 µM;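 active = compounds that cut the protein-peptide binding signal by more than 50% relative to plate controls in a single-dose test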;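 note: His-tagged Mcl-1 with rhodamine Noxa BH3 peptide and terbium anti-His antibody; 0% = Mcl-1 plus Noxa peptide wells and 100% = peptide-only wells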
Bim-Mcl-1 = human Bim-Mcl-1 interaction inhibition. Q07820. inhibition, % at 10 µM. Bead-based flow cytometry, Bim peptide-Mcl-1 binding. actives 0.1% (n = 190,000); in the data active = inhibition above about 40%;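 note: 0% = no compound tracer wells and 100% = peptide blocker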
MCL1-BIM inh = MCL1-BIM-BH3 interaction inhibition (human). actives 0.68% (n = 320,000). inhibition, % at 10.9 µM. GST-MCL1 / FITC-Bim-BH3 fluorescence polarization;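 active = inhibition above the mean inhibition of all tested compounds plus 3 SD, set per campaign, cut at about 40% in these data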;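 note: 0% = DMSO wells and 100% = unlabeled Bim-BH3 peptide control; higher means more loss of mP so more displacement of Bim peptide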
T cell modulator = T cell immune modulation candidate | 2C CD8+ T cell-vesicle binding, flow cytometry; hits give low values | response (vesicle binding), % at 7 µM | actives 0.068% (n = 330,000);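 active = response, share of CD8 T cells binding vesicles, and their 90th percentile fluorescence all below set limits, cut at about 80% in these data, passing the limit was not always enough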;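 note: values below 100% mean blocked vesicle binding to the CD8+ T cells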
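Read-out – percent CD8+ FL2 mean versus row control · System – murine 2C transgenic CD8+ T lymphocytes · Times – 1.5 h cell–vesicle binding at 37 °C, then 20 min icy labelling · Control set – naked vesicles low, QL9 vesicles with vehicle high · Detection – cytometric PE anti-B7-1 and Alexa647 anti-CD8 signals after 1% paraformaldehyde fixation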
Numbers without * were called inactive; i = inactive; · = no result shown. Compounds with a hit are over-represented: about 2.3% of the library has one in this group of screens.

SMILES	Pemphigus Ab inh	Mcl1 Bid PPI	Mcl1 Noxa PPI	Bim-Mcl-1	MCL1-BIM inh	T cell modulator
CC(C)CC1Nc2ncnc(N3CCCCC3)c2N(Cc2ccc(Br)cc2)C1=O (centres undefined)	101.0	·	·	·	6.6	785.5
Cc1ccc(-n2nc3cc(C)c(N)cc3n2)cc1	98.0	-25.0	90.3*	0.0	7.7	371.7
O[C@@H]1CN(Cc2cccs2)[C@@H](c2ccc(Cl)cc2)C[C@H]1n1cc(-c2ccc(F)cc2)nn1	105.0	·	·	·	·	·
O=C(Cn1nnc(-c2ccc(F)cc2)n1)Nc1cccc(S(=O)(=O)N2CCCC2)c1	101.2	·	·	·	-1.5	i
COc1ccc(C(=O)c2ccc3oc(-c4ccc(OC)cc4)c(-c4ccc(O)cc4)c3c2)cc1	·	·	·	·	·	247.6
COc1ccc(C2(C)NC(=O)N(CC(=O)N(c3ccccc3)C3CCS(=O)(=O)C3)C2=O)cc1 (centres undefined)	91.1	·	·	·	·	494.2
CCN(C(=O)COC(=O)CN(C)S(=O)(=O)c1ccc(NC(C)=O)cc1)C1CCS(=O)(=O)C1 (centres undefined)	105.1	·	·	·	-6.2	250.0
Cc1ccc(CNC(=O)CCC(=O)Nc2nnc(C(C)C)s2)cc1	102.8	·	·	·	-4.1	192.2
COc1ccc(/C=C/C(=O)NC(=S)Nc2ccc(S(=O)(=O)Nc3cc(OC)ncn3)cc2)cc1	·	-61.1	31.2	0.0	·	·
CN(C(=O)C1CC1)C1CCS(=O)(=O)C1 (centres undefined)	83.7*	·	·	·	2.9	199.0
O=C(Nc1nc2c(F)cc(F)cc2s1)C1CC(=O)N(Cc2ccco2)C1 (centres undefined)	101.2	-20.1	58.9*	·	13.1	630.4
O=C(O)Cn1c(-c2cscn2)nc2ccccc21	98.6	-2.5	8.9	0.0	10.8	428.2
Oc1ccc(C=NCC2COc3ccccc3O2)cc1 (centres undefined)	100.9	-8.9	14.2	80.0*	3.5	832.0
COCCN(C(=O)CCC(=O)Nc1cccnc1)C(C(=O)NC1CCCCC1)c1ccccc1 (centres undefined)	82.2*	-4.3	6.2	-2.0	-1.4	333.1
CC(=O)c1c(C(C)=O)c(C)n(-c2nc(-c3ccc(C)c(C)c3)c(C)s2)c1C	·	11.9	4.0	-1.0	2.3	161.2
Cc1ccc(S(=O)(=O)N(C)CC(O)Cn2c3ccccc3c3ccccc32)cc1 (centres undefined)	96.9	72.4*	6.8	0.0	8.3	388.3
CCOC(=O)C1(Cc2cccc(OC)c2)CCN(Cc2cccnc2)CC1	102.0	-4.0	-1.1	0.0	2.8	170.9
O=C(Nc1nc2c(F)cccc2s1)C1CC1	95.0	·	·	·	-1.9	460.3
Cc1cc(SCC(=O)Nc2ccc3[nH]c(=O)[nH]c3c2)nc2ccccc12	75.8*	·	·	·	·	174.7
Cc1ccc(-c2noc(CC(=O)c3ccc([N+](=O)[O-])cc3)n2)cc1	90.1	·	·	·	·	·
Cc1cccn2c(=O)c3cc(C(N)=S)c(=N)n(CCCN4CCOCC4)c3nc12	90.5	57.9*	40.1	0.0	33.9	789.6
CC1CCCCN1C(=S)Nc1ccc(S(=O)(=O)N2CCCCC2)cc1 (centres undefined)	99.1	·	·	·	·	·
O=C(Nc1ccc(-c2cn3c(n2)SCC3)cc1)c1ccc2c(c1)OCO2	82.8*	-25.1	39.1	-26.0	-9.4	402.0
CCOC(=O)N1CCC(NC(=O)c2cc(COc3ccccc3SC)on2)CC1	99.4	·	·	·	0.5	428.8
COc1ccc(CCNC(=O)CCNS(=O)(=O)c2ccc3c(c2)CCN3C(C)=O)cc1OC	97.4	57.6*	-7.1	-3.0	1.9	177.0
SMILES	Pemphigus Ab inh	Mcl1 Bid PPI	Mcl1 Noxa PPI	Bim-Mcl-1	MCL1-BIM inh	T cell modulator
O=C(CC(=O)NC1CCCCC1)N/N=C/c1ccccc1[N+](=O)[O-]	109.2	·	·	·	5.5	309.0
Cc1c(C(=O)OCCOC(C)C)[nH]c2c1C(=O)CC(c1ccco1)C2 (centres undefined)	110.6	-28.9	27.4	-1.0	4.5	86.1
O=C(NC(=S)N1CCCCC1CO)c1cccs1 (centres undefined)	99.4	·	·	·	·	339.2
O=C(O)C1(Nc2ccc(Cl)cc2)CCCC1	90.6	·	·	·	·	·
COc1ccc2c(c1)S/C(=C\C(=O)c1ccncc1)N2C	97.9	-39.3	65.9*	7.0	10.5	192.1
COCCOC(=O)c1[nH]c2c(c1C)C(=O)CC(c1ccccc1)C2 (centres undefined)	111.8	-10.0	-3.6	3.0	1.1	180.7
Cc1cccc(-n2nc3c(c2NC(=O)c2ccco2)CSC3)c1C	86.5*	15.3	16.3	-3.0	26.6	722.9
CCN(CC)S(=O)(=O)c1ccc(C(=O)Oc2coc(CSc3nc(C)cc(C)n3)cc2=O)cc1	97.5	-2.6	70.4*	1.0	5.5	224.9
Cc1cc(-c2nnc(SCC(=O)c3ccc4c(c3)OCCO4)o2)no1	83.4	-26.8	58.9*	-2.0	9.8	104.2
O=C(/C=C/c1ccc(Br)o1)NCc1ccccc1	98.9	16.3	72.3*	-1.0	10.6	62.1
O=C(O)c1cccc(-c2ccc(/C=c3/sc4nc5ccccc5n4c3=O)o2)c1	95.2	33.4	88.9*	·	22.2	170.4
COc1ccc2c(c1)C(c1ccc([N+](=O)[O-])cc1)=NNC(c1ccco1)=N2	101.4	-15.7	18.0	-1.0	2.9	0.0*
O=C(O)c1ccc2nc(-c3ccco3)c(-c3ccco3)nc2c1	95.8	-9.5	80.4*	5.0	·	·
Cc1ccc(NC(=O)C(=O)NCc2ccc(/C=C(/C#N)C(=O)NCc3cccnc3)o2)cc1	98.1	-12.2	5.9	-4.0	-5.8	·
COc1ccc(Cn2c(-c3ccccc3)nc3c(c(=O)c4ccccc4n3C)c2=O)cc1	·	41.5	-5.2	-16.0	-11.0	239.7
COc1ccc(C=Nc2cccnc2N)cc1	96.4	·	·	·	45.4*	348.1
C=CCn1c(O)c(N=NC(=O)CNC(=O)/C=C/c2ccc(OC)cc2)c2ccccc21	100.6	96.5*	7.3	·	5.0	527.8
COC(=O)c1cc(/C=C/c2ccccc2)on1	-26.6*	1.5	-4.3	0.0	-5.9	279.4
Cc1cc(C(=O)NNC(=O)c2ccc(C)c([N+](=O)[O-])c2)c(C)o1	95.3	·	·	·	·	·
O=C(N/N=C/c1cc(Br)c(O)c(Br)c1)c1cc2c(ccc3ccccc32)o1	·	·	·	·	·	i
CCc1cc2c(=O)n(CCCOC)c(SCC(=O)Nc3oc(C)c4c(C)n[nH]c(=O)c34)nc2s1	108.0	·	·	·	7.2	332.4
COc1ccccc1N(C)S(=O)(=O)c1ccc(C(=O)N2CCCC(C(F)(F)F)C2)cc1 (centres undefined)	103.2	·	·	·	-4.4	425.0
CC1CCCCN1C(=O)Nc1ccccc1Cl (centres undefined)	91.2	-12.1	7.3	-4.0	-2.2	159.9
Cc1ccc(NC(=O)Cn2c(=O)c3cccn3c3ccccc32)cc1	·	·	·	·	-6.7	343.3
O=C(COC(=O)c1ccc(Cl)cc1[N+](=O)[O-])NC(=O)c1ccccc1	49.3*	·	·	·	-1.0	126.3
CCCOC(=O)C1=C(C)N(C)C(=O)NC1c1cc2c(cc1[N+](=O)[O-])OCO2 (centres undefined)	98.3	-41.8	29.8	1.0	45.2*	327.5
C=CCSC1=Nc2sccc2C2=NC(=O)CN12	100.4	22.5	56.5*	0.0	18.4	112.2
O=C(CN1C(=O)NC(c2ccccc2)(c2ccccc2)C1=O)Nc1ccc(N2CCOCC2)cc1	123.6	·	·	·	·	510.8

Assay outcomes as filed in PubChem.
